# Results gathered from unrelated publications.
# Each line is one published result; the experiments were not run side by side.
# Read-out: DPPH scavenging
SMILES,technique,time,IC50
O=C1O[C@H]([C@@H](O)CO)C(O)=C1O,,,350 µM
Cc1cc(C(C)(C)C)c(O)c(C(C)(C)C)c1,absorbance,30 min,0.069 mg/mL
Cc1c(C)c2c(c(C)c1O)CCC(C)(C(=O)O)O2 (stereo not shown),,,221 µM
O=[N+]([O-])c1ccccc1/C=N/N=C/c1ccccc1[N+](=O)[O-],,,2940 µM
CCN(CC)c1ccc(/C=N/c2ccccc2Br)c(O)c1,,,40.5 µM
Clc1ccc(/C=N/N=C/c2ccc(Cl)cc2)cc1,,,> 3000 µM
Oc1cc(O)c2c(c1)O[C@H](c1ccc(O)c(O)c1)[C@@H](O)C2,,,31.2 µM
Fc1ccccc1/C=N/N=C/c1ccccc1F,,,2800 µM
CCN(CC)c1ccc(/C=N/c2ccccc2F)c(O)c1,,,38.1 µM
O=C1O[C@H]([C@@H](O)CO)C(O)=C1O,absorbance,30 min,12.4 µM
